Results from ChEMBL document CHEMBL5653630, “Activation of the p53-MDM4 regulatory axis defines the anti-tumour response to PRMT5 inhibition through its role in regulating cellular splicing” (Sci Rep, 2018).

Columns and labels:
Pfeiffer = test: Antiproliferative activity against human Pfeiffer cells assessed as cell growth inhibition incubated for 6 days by celltiter-glo assay; type: functional; settings: 144 h, time 6 day
How it was run: (§1)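 Cells seeded in 384-well plates at an optimized density and held 24 h. Day 0: treated in duplicate with a 20-point two-fold series (top dose ≤29 μM, ≤0.15% DMSO) and incubated 6 days. CellTiter-Glo luminescence read at Day 0 and Day 6. Four-parameter fit. gIC50 = midpoint of the growth window between DMSO and T0. Curves required ≥1.5 population doublings.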

[1] = Antiproliferative activity against human MINO cells assessed as cell growth inhibition incubated for 6 days by celltiter-glo assay; type: functional; settings: 144 h, time 6 day; how it was run: as §1
[2] = Antiproliferative activity against human PER-403 cells assessed as cell growth inhibition incubated for 6 days by celltiter-glo assay; type: functional; settings: PER-403, 144 h, time 6 day; how it was run: as §1
UMUC3 = test: Antiproliferative activity against human UMUC3 cells assessed as cell growth inhibition incubated for 6 days by celltiter-glo assay; type: functional; settings: UMUC3, 144 h, time 6 day; how it was run: as §1
[3] = Antiproliferative activity against human PER-704 cells assessed as cell growth inhibition incubated for 6 days by celltiter-glo assay; type: functional; settings: PER-704, 144 h, time 6 day; how it was run: as §1
SU-DHL-16 = test: Antiproliferative activity against human SU-DHL-16 cells assessed as cell growth inhibition incubated for 6 days by celltiter-glo assay; type: functional; settings: SU-DHL-16, 144 h, time 6 day; how it was run: as §1
HCC1806 = test: Antiproliferative activity against human HCC1806 cells assessed as cell growth inhibition incubated for 6 days by celltiter-glo assay; type: functional; settings: HCC1806, 144 h, time 6 day
How it was run: (§2)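 Cells were seeded in 384-well plates and incubated 24 h, then treated in duplicate with a 20-point, 2-fold dilution series (top dose ≤29 μM, ≤0.15% DMSO) for 6 days. CellTiter-Glo luminescence was read on day 0 and day 6. A 4-parameter fit was used, and curves needed at least 1.5 population doublings. gIC50 is the midpoint of the growth window between DMSO and T0.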

SW780 = test: Antiproliferative activity against human SW780 cells assessed as cell growth inhibition incubated for 6 days by celltiter-glo assay; type: functional; settings: SW780, 144 h, time 6 day; how it was run: as §1
NU-DHL-1 = test: Antiproliferative activity against human NU-DHL-1 cells assessed as cell growth inhibition incubated for 6 days by celltiter-glo assay; type: functional; settings: NU-DHL-1, 144 h, time 6 day; how it was run: as §1
LP-1 = test: Antiproliferative activity against human LP-1 cells assessed as cell growth inhibition incubated for 6 days by celltiter-glo assay; type: functional; settings: LP-1, 144 h, time 6 day; how it was run: as §1
MDA-MB-453 = test: Antiproliferative activity against human MDA-MB-453 cells assessed as cell growth inhibition incubated for 6 days by celltiter-glo assay; type: functional; settings: MDA-MB-453, 144 h, time 6 day; how it was run: as §1
RCK8 = test: Antiproliferative activity against human RCK8 cells assessed as cell growth inhibition incubated for 6 days by celltiter-glo assay; type: functional; settings: RCK8, 144 h, time 6 day; how it was run: as §1
SUD4 = test: Antiproliferative activity against human SU-DHL-4 cells assessed as cell growth inhibition incubated for 6 days by celltiter-glo assay; type: functional; settings: SU-DHL-4, 144 h, time 6 day; how it was run: as §1
SU-DHL-6 = test: Antiproliferative activity against human SU-DHL-6 cells assessed as cell growth inhibition incubated for 6 days by celltiter-glo assay; type: functional; settings: SU-DHL-6, 144 h, time 6 day; how it was run: as §1
JM1 = test: Antiproliferative activity against human JM1 cells assessed as cell growth inhibition incubated for 6 days by celltiter-glo assay; type: functional; settings: JM1, 144 h, time 6 day; how it was run: as §1
HCC1143 = test: Antiproliferative activity against human HCC1143 cells assessed as cell growth inhibition viability incubated for 6 days by celltiter-glo assay; type: functional; settings: HCC1143, 144 h, time 6 day; how it was run: as §2
SU-DHL-5 = test: Antiproliferative activity against human SU-DHL-5 cells assessed as cell growth inhibition incubated for 6 days by celltiter-glo assay; type: functional; settings: SU-DHL-5, 144 h, time 6 day; how it was run: as §1
SU-DHL-2 = test: Antiproliferative activity against human SUDHL2 cells assessed as cell growth inhibition incubated for 6 days by celltiter-glo assay; type: functional; settings: SU-DHL-2, 144 h, time 6 day; how it was run: as §1
RL = test: Antiproliferative activity against human RL cells assessed as cell growth inhibition incubated for 6 days by celltiter-glo assay; type: functional; settings: 144 h, time 6 day; how it was run: as §1
LN-229 = test: Antiproliferative activity against human LN-229 cells assessed as cell growth inhibition incubated for 6 days by celltiter-glo assay; type: functional; settings: LN-229, 144 h, time 6 day; how it was run: as §1
WSU-NHL = test: Antiproliferative activity against human WSU-NHL cells assessed as cell growth inhibition incubated for 6 days by celltiter-glo assay; type: functional; settings: 144 h, time 6 day; how it was run: as §1
J82 = test: Antiproliferative activity against human J82 cells assessed as cell growth inhibition incubated for 6 days by celltiter-glo assay; type: functional; settings: J82, 144 h, time 6 day; how it was run: as §1
5637 = test: Antiproliferative activity against human 5637 cells assessed as cell growth inhibition incubated for 6 days by celltiter-glo assay; type: functional; settings: Homo sapiens, 5637, 144 h; time 6 day
How it was run: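 Cells seeded in 384-well plates and held 24 h, then treated in duplicate with a 20-point two-fold dilution series (≤29 μM top dose, ≤0.15% DMSO) for 6 days. CellTiter-Glo luminescence read on Day 0 and Day 6. 4-parameter fit; curves QC'd for population doubling ≥1.5. gIC50 = concentration at the midpoint between the DMSO and T0 values.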

ZR-75-1 = test: Antiproliferative activity against human ZR-75-1 cells assessed as cell growth inhibition incubated for 6 days by celltiter-glo assay; type: functional; settings: ZR-75-1, 144 h, time 6 day; how it was run: as §1
NCI-H526 = test: Antiproliferative activity against human NCI-H526 cells assessed as cell growth inhibition incubated for 6 days by celltiter-glo assay; type: functional; settings: NCI-H526, 144 h, time 6 day; how it was run: as §1
MDA-MB-468 = test: Antiproliferative activity against human MDA-MB-468 cells assessed as cell growth inhibition incubated for 6 days by celltiter-glo assay; type: functional; settings: MDA-MB-468, 144 h, time 6 day; how it was run: as §1
JeKo-1 = test: Antiproliferative activity against human JeKo-1 cells assessed as cell growth inhibition incubated for 6 days by celltiter-glo assay; type: functional; settings: JeKo-1, 144 h, time 6 day; how it was run: as §1
Z-138 = test: Antiproliferative activity against human Z138 cells assessed as cell growth inhibition incubated for 6 days by celltiter-glo assay; type: functional; settings: Z-138, 144 h, time 6 day; how it was run: as §1
SK-BR-3 = test: Antiproliferative activity against human SK-BR-3 cells assessed as cell growth inhibition incubated for 6 days by celltiter-glo assay; type: functional; settings: SK-BR-3, 144 h, time 6 day; how it was run: as §1
SF-539 = test: Antiproliferative activity against human SF-539 cells assessed as cell growth inhibition incubated for 6 days by celltiter-glo assay; type: functional; settings: SF-539, 144 h, time 6 day; how it was run: as §1
U-87 MG = test: Antiproliferative activity against human U-87 MG cells assessed as cell growth inhibition incubated for 6 days by celltiter-glo assay; type: functional, U-87MG ATCC; settings: 144 h, time 6 day; how it was run: as §1
U2932 = test: Antiproliferative activity against human U2932 cells assessed as cell growth inhibition incubated for 6 days by celltiter-glo assay; type: functional; settings: U2932, 144 h, time 6 day; how it was run: as §1
T-24 = test: Antiproliferative activity against human T24 cells assessed as cell growth inhibition incubated for 6 days by celltiter-glo assay; type: functional; settings: T-24, 144 h, time 6 day; how it was run: as §1
HT-1376 = test: Antiproliferative activity against human HT-1376 cells assessed as cell growth inhibition incubated for 6 days by celltiter-glo assay; type: functional; settings: HT-1376, 144 h, time 6 day; how it was run: as §2

## CC(=O)N1CCC(Nc2cc(C(=O)NC[C@H](O)CN3CCc4ccccc4C3)ncn2)CC1 [PEMRAMETOSTAT]
Pfeiffer
  GI50: 421 nM
[1]
  GI50: 130 nM
[2]
  GI50: 38 nM
UMUC3
  GI50: 29300 nM
[3]
  GI50: 658 nM
SU-DHL-16
  GI50: 99 nM
HCC1806
  GI50: 98 nM
SW780
  GI50: 290 nM
NU-DHL-1
  GI50: 333 nM
LP-1
  GI50: 1940 nM
MDA-MB-453
  GI50: 29 nM
RCK8
  GI50: 529 nM
SUD4
  GI50: 492 nM
SU-DHL-6
  GI50: 4 nM
JM1
  GI50: 79 nM
HCC1143
  GI50: 246 nM
SU-DHL-5
  GI50: 28 nM
SU-DHL-2
  GI50: 28 nM
RL
  GI50: 14 nM
LN-229
  GI50: 254 nM
WSU-NHL
  GI50: 8 nM
J82
  GI50: 29300 nM
5637
  GI50: 69 nM
ZR-75-1
  GI50: 11000 nM
NCI-H526
  GI50: 275 nM
MDA-MB-468
  GI50: 57 nM
JeKo-1
  GI50: 5400 nM
Z-138
  GI50: 4 nM
SK-BR-3
  GI50: 73 nM
SF-539
  GI50: 61 nM
U-87 MG
  GI50: 40 nM
U2932
  GI50: 53 nM
T-24
  GI50: 765 nM
HT-1376
  GI50: 17600 nM

## O=C(NC[C@H](O)CN1CCc2ccccc2C1)c1ccnc(NC2CCC2)c1
Pfeiffer
  GI50: 352 nM
[1]
  GI50: 536 nM
[2]
  GI50: 29 nM
UMUC3
  GI50: 19200 nM
[3]
  GI50: 375 nM
SU-DHL-16
  GI50: 124 nM
HCC1806
  GI50: 261 nM
SW780
  GI50: 451 nM
NU-DHL-1
  GI50: 101 nM
LP-1
  GI50: 975 nM
MDA-MB-453
  GI50: 343 nM
RCK8
  GI50: 2110 nM
SUD4
  GI50: 571 nM
SU-DHL-6
  GI50: 13 nM
JM1
  GI50: 76 nM
HCC1143
  GI50: 509 nM
SU-DHL-5
  GI50: 132 nM
SU-DHL-2
  GI50: 86 nM
RL
  GI50: 1430 nM
LN-229
  GI50: 1150 nM
WSU-NHL
  GI50: 76 nM
J82
  GI50: 20900 nM
5637
  GI50: 143 nM
ZR-75-1
  GI50: 2620 nM
NCI-H526
  GI50: 138 nM
MDA-MB-468
  GI50: 585 nM
JeKo-1
  GI50: 6190 nM
Z-138
  GI50: 14 nM
SK-BR-3
  GI50: 131 nM
SF-539
  GI50: 75 nM
U-87 MG
  GI50: 127 nM
U2932
  GI50: 336 nM
T-24
  GI50: 650 nM
HT-1376
  GI50: 13100 nM
